Published values from different studies.
Each line is one published result; the experiments were not run side by side.
Target: Muscle, skeletal receptor tyrosine-protein kinase (MUSK, Homo sapiens, UniProt O15146)
Sequence (O15146 24-869, as in one of the studies): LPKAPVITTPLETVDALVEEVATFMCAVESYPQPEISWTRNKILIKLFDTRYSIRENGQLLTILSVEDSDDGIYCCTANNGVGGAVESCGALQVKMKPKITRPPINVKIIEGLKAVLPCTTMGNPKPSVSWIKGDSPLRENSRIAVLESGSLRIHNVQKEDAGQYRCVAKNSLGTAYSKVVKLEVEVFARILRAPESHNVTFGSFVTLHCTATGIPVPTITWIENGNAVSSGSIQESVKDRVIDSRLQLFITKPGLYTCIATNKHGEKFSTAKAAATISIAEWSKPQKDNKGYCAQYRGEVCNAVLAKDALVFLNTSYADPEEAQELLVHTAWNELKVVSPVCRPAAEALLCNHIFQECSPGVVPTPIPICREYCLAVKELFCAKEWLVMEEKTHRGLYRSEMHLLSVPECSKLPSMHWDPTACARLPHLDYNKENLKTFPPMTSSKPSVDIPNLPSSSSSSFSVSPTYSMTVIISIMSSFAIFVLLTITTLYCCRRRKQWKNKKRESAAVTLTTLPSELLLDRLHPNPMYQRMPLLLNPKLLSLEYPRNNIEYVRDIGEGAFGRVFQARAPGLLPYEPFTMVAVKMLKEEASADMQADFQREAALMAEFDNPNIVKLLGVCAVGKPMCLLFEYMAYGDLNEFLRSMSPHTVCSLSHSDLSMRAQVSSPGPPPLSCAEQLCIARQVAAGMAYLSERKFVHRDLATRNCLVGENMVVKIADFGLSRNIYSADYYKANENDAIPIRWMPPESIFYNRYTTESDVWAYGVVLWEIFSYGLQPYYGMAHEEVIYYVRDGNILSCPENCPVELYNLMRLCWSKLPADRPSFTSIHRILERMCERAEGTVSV

CN1CCN(C(=O)c2ccc(NC(=O)Nc3ccc(N(C)c4ccnc(Nc5ccc(CS(C)(=O)=O)cc5)n4)cc3)cc2)CC1  remaining binding (binding; competition with immobilised ligand; 1 µM): 11%
CO[C@@H]1[C@H](N(C)C(=O)c2ccccc2)C[C@H]2O[C@]1(C)n1c3ccccc3c3c4c(c5c6ccccc6n2c5c31)C(=O)NC4  inhibition (enzyme activity; inhibitor; 1 µM): 0%
CCCCC(=O)Nc1ccc(-c2ccc3ncn(CCC)c(=O)c3c2)cn1  remaining binding (binding; competition with immobilised ligand; 0.5 µM): 93%
C=CC(=O)N1CCC([C@@H]2CCNc3c(C(N)=O)c(-c4ccc(Oc5ccccc5)cc4)nn32)CC1  inhibition (enzyme activity; inhibitor; 1 µM): 16%
CC(C)S(=O)(=O)c1ccc2nccc(Nc3ccc4sc(C5CCCC5)nc4c3)c2c1  activity vs control (enzyme activity; inhibitor; 1 µM): 101%
C1=C/COCc2cc(ccc2OCCN2CCCC2)Nc2nccc(n2)-c2cccc(c2)COC/1  remaining binding (binding; 0.1 µM): 89%
Cc1ccc(NC(=O)c2ccnc(C(F)(F)F)c2)cc1-c1cc(OCCO)nc(N2CCOCC2)c1  remaining binding (binding; competition with immobilised ligand; 1 µM): 91%
C#Cc1cc(-c2cc(Nc3nc(N[C@@H](C)c4ccc(F)cn4)ncc3Cl)n[nH]2)ccc1C=O  inhibition (enzyme activity; inhibitor; 0.2 µM): 100%
